Laboratory results published in ChEMBL document CHEMBL1153083, “Antiprotozoal, anticancer and antimicrobial activities of dihydroartemisinin acetal dimers and monomers” (Bioorg Med Chem, 2009).

What was measured:
Pseudomonas aeruginosa = assay: Antibacterial activity against Pseudomonas aeruginosa ATCC 27853 by modified CLSI/NCCLS method; format: functional, organism-based
Vero = assay: Toxicity against african green monkey Vero cells after 48 hrs by neutral red assay; format: cell-based; settings: chlorocebus sabaeus, vero, 48 h
Summary of the method: (§1)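 Cells seeded at 25,000 per well and incubated 24 h, then exposed to samples for 48 h. Viable cells were counted by neutral red, with DMSO as vehicle control. IC50 or TC50 values were derived from logarithmic plots of growth inhibition versus concentration.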

Staphylococcus aureus = assay: Antibacterial activity against methicillin-resistant Staphylococcus aureus ATCC 43300 by modified CLSI/NCCLS method; format: functional, organism-based
[1] = Selectivity index, ratio of TC50 for african green monkey (Cercopithecus aethiops) Vero cells to IC50 for Plasmodium falciparum D6; format: toxicity, cell-based
Plasmodium falciparum [2] = assay: Antiplasmodial activity against Plasmodium falciparum D6 infected in RBCs by parasitic LDH release assay; format: functional, organism-based
Summary of the method: (§2)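 Infected erythrocytes at 2% parasitemia and 2% hematocrit, in RPMI 1640 with 10% human serum and amikacin 60 μg/mL, were exposed to serial dilutions under N2/O2/CO2 (90:5:5) at 37°C for 72 h. LDH was read with Malstat reagent (30 min), then NBT/PES in the dark (60 min), stopped with 5% acetic acid, at 650 nm. IC50 came from percent growth dose-response curves.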

Escherichia coli = assay: Antibacterial activity against Escherichia coli ATCC 35218 by modified CLSI/NCCLS method; format: functional, organism-based; settings: Escherichia coli, ATCC 35218; read-out: IC50
Leishmania donovani = assay: Antileishmanial activity against Leishmania donovani promastigotes after 48 hrs by alamar blue assay; format: functional, organism-based; settings: Leishmania donovani, 48 h
SK-MEL = assay: Cytotoxicity against human SK-MEL cells after 48 hrs by neutral red assay; format: functional, cell-based; settings: sk-mel; summary of the method: as §1
Candida albicans = assay: Antifungal activity against Candida albicans ATCC 90028 by modified CLSI/NCCLS method; format: functional, organism-based
[3] = Selectivity index, ratio of TC50 for african green monkey (Cercopithecus aethiops) Vero cells to IC50 for Plasmodium falciparum W2; format: toxicity, cell-based
[4] = Toxicity against pig LLC-PK11 cells after 48 hrs by neutral red assay; format: cell-based, Sus scrofa; settings: llc-pk11, 48 h; summary of the method: as §1
Aspergillus fumigatus = assay: Antifungal activity against Aspergillus fumigatus ATCC 90906 by modified CLSI/NCCLS method; format: functional, organism-based
BT-549 = assay: Cytotoxicity against human BT549 cells after 48 hrs by neutral red assay; format: functional, cell-based; settings: bt-549; summary of the method: as §1
KB = assay: Cytotoxicity against human KB cells after 48 hrs by neutral red assay; format: functional, cell-based; settings: kb; summary of the method: as §1
Cryptococcus neoformans = assay: Antifungal activity against Cryptococcus neoformans ATCC 90113 by modified CLSI/NCCLS method; format: functional, organism-based
[5] = tested on: Mycobacterium intracellulare; assay: Antibacterial activity against Mycobacterium intracellular ATCC 23068 by Franzblau method; format: functional, organism-based
[6] = Cytotoxicity against human NCI60 cells after 48 hrs by neutral red assay; format: functional; settings: NCI60, 48 h
Plasmodium falciparum [7] = assay: Antiplasmodial activity against Plasmodium falciparum W2 infected in RBCs by parasitic LDH release assay; format: functional, organism-based; summary of the method: as §2
[8] = Toxicity against african green monkey Vero cells; format: cell-based; settings: chlorocebus sabaeus; summary of the method: as §1
SK-OV-3 = assay: Cytotoxicity against human SKOV3 cells after 48 hrs by neutral red assay; format: functional, cell-based; settings: sk-ov-3; summary of the method: as §1

C[C@H]1[C@@H](OCc2cc(O)cc(O[C@H]3O[C@@H]4O[C@@]5(C)CC[C@H]6[C@H](C)CC[C@@H]([C@H]3C)[C@@]46OO5)c2)O[C@@H]2O[C@@]3(C)CC[C@H]4[C@H](C)CC[C@@H]1[C@@]24OO3
IC50 (Pseudomonas aeruginosa): Not Active
TC50 (Vero): Not Active
IC50 (Staphylococcus aureus): Not Active
selectivity ratio [1]: > 2380
IC50 (Plasmodium falciparum [2]): 3 nM
IC50 (Escherichia coli): 22300 nM
IC90 (Leishmania donovani): 32700 nM
IC50 (Leishmania donovani; read-out: IC50): 5900 nM
IC50 (SK-MEL): Not Active
IC50 (Candida albicans): Not Active
selectivity ratio [3]: > 1700
TC50 [4]: Not Active
IC50 (Aspergillus fumigatus): Not Active
IC50 (BT-549): Not Active
IC50 (KB): Not Active
IC50 (Cryptococcus neoformans): 1490 nM
IC50 [5]: Not Active
GI50 [6]: 24.5 nM
TGI [6]: 2820 nM
CC50 ([6]; read-out: LC50 (the source's name)): 15100 nM
IC50 (Plasmodium falciparum [7]): 4.2 nM
CC50 [8]: > 7070 nM
IC50 (SK-OV-3): Not Active
